Source: paper PMC4284021 (The Journal of Pharmacy and Pharmacology, 2014)
“And” between values parts separate entries of the source, which are not always exact repeats. Equal entries are not always repeated. “Also recorded” adds a separate entry of the source. Marks after values point to notes of the source that are not given here.

Columns and labels:
[1] = Multiple-dose pharmacokinetics of evacetrapib in plasma; type: in vivo, human; details: for CL/F: geometric mean (CV %)
In short: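 Once-daily oral doses of 10–600 mg for 14–15 days. Sampling: six serial samples on Day 1; 11 through 336 h after the last dose; trough samples on Days 2, 3, 4, 7 and 10. Acidified K2EDTA plasma was extracted by anion-exchange SPE with an isotope-labelled internal standard. Analysis by C18 LC/MS/MS, positive ion, SRM m/z 639→314. Range 1–1000 ng/ml. Parameters by non-compartmental analysis; dose proportionality on Day 14 by power model.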

[2] = system: HDL-C, LDL-C, total cholesterol, triglycerides; experiment: Lipid analyses; type: in vivo, human; details: for HDL-C: Mean % change from baseline (90% CI) / HDL-C: Mean % change vs placebo (90 % CI) / LDL-C: Mean % change from baseline (90% CI) / LDL-C: Mean % change vs placebo (90 % CI) / Total cholesterol: Mean % change from baseline (90% CI) / Total cholesterol: Mean % change vs placebo (90 % CI) / Triglycerides: Mean % change from baseline (90% CI) / Triglycerides: Mean % change vs placebo (90 % CI): day 14
In short: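 Placebo-controlled once-daily oral capsules (10–600 mg) with a low-fat meal for 14–15 days. Total cholesterol and triglycerides were measured by enzymatic methods. HDL-C was measured after dextran sulfate precipitation and centrifugation of LDL/VLDL. LDL-C was measured by a direct assay. Change from baseline was taken to Day 14 and to 2 weeks after the last dose. Emax models (Hill coefficient 1, baseline covariate) were used for HDL-C/LDL-C; linear models for total cholesterol and triglycerides.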

[3] = system: HDL-C and LDL-C; experiment: Emax model of plasma evacetrapib exposure; type: in vivo, human; details: model estimate (90% CI)
In short: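 Change from baseline in HDL-C and LDL-C on Day 14 was fitted against steady-state plasma AUC. AUC came from LC/MS/MS and non-compartmental analysis. Model: Emax, the maximal response, and EAUC50, the AUC giving 50% of the maximal response.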

[4] = system: dyslipidemic patients; details: cited from earlier work
[5] = AUC producing 50% of maximal response
[6] = Phase 2, nearly 400 dyslipidemic patients

Cc1cc(C)c2c(c1)[C@@H](N(Cc1cc(C(F)(F)F)cc(C(F)(F)F)c1)c1nnn(C)n1)CCCN2C[C@H]1CC[C@H](C(=O)O)CC1 [evacetrapib]
CL/F ([1]; 10 mg once daily, steady state): 17.5 (21) l/h
CL/F ([1]; 100 mg once daily, steady state): 21.7 (30) l/h
CL/F ([1]; 300 mg once daily, steady state): 39.6 (44) l/h
CL/F ([1]; 600 mg once daily, steady state, n = 24): 43.6 ^e (34) l/h
levels of evacetrapib 3 weeks after last dose ([1]; 600 mg/day for 14 days, crossover cohort, 3-week washout): undetectable levels; also recorded: complete washout
dose proportionality of plasma exposure ([1]; 10–600 mg): less than dose-proportional
mean apparent oral clearance at steady state, range across doses ([1]; 10–600 mg): 17.5 to 43.6 L/h
AUCt,ss for 600 mg relative to 100 mg ([1]; after 14 daily doses): approximately threefold
accumulation ratio during multiple dosing ([1]; based on trough concentrations, between Days 1 and 14): 2–2.5
levels of evacetrapib after 2-week (336 h) washout ([1]; each dose group): returned to levels at or near baseline; also recorded: decreased to near the lower limit of detection
half-life ([1]; human, plasma, oral): 24 to 44 h
Tmax ([1]; human, plasma, oral, 10 mg, tmax, 10 mg once daily, steady state, median (range)): 4.02 h
time to steady state ([1]; once-daily dosing): approximately 10 days
HDL-C: Mean % change from baseline (90% CI) ([2]; 10 mg/day): 11.69 (4.39, 18.99) %
HDL-C: Mean % change vs placebo (90 % CI) ([2]; 10 mg/day): 18.02 (9.76, 26.28) ^*** %
LDL-C: Mean % change from baseline (90% CI) ([2]; 10 mg/day): −11.94 (−18.31, −5.57) %
LDL-C: Mean % change vs placebo (90 % CI) ([2]; 10 mg/day): −13.59 (−21.83, −5.35) ^** %
Total cholesterol: Mean % change from baseline (90% CI) ([2]; 10 mg/day): −4.92 (−15.93, 6.10) %
Total cholesterol: Mean % change vs placebo (90 % CI) ([2]; 10 mg/day): −4.26 (−17.58, 9.06) %
Triglycerides: Mean % change from baseline (90% CI) ([2]; 10 mg/day): −12.92 (−26.89, 1.06) %
Triglycerides: Mean % change vs placebo (90 % CI) ([2]; 10 mg/day): 5.51 (−11.39, 22.40) %
HDL-C: Mean % change from baseline (90% CI) ([2]; 100 mg/day): 59.28 (51.54, 67.02) %
HDL-C: Mean % change vs placebo (90 % CI) ([2]; 100 mg/day): 65.61 (53.34, 77.88) ^*** %
LDL-C: Mean % change from baseline (90% CI) ([2]; 100 mg/day): −24.47 (−27.68, −21.26) %
LDL-C: Mean % change vs placebo (90 % CI) ([2]; 100 mg/day): −26.13 (−32.39, −19.86) ^*** %
Total cholesterol: Mean % change from baseline (90% CI) ([2]; 100 mg/day): 6.83 (−4.18, 17.85) %
Total cholesterol: Mean % change vs placebo (90 % CI) ([2]; 100 mg/day): 7.49 (−5.83, 20.81) %
Triglycerides: Mean % change from baseline (90% CI) ([2]; 100 mg/day): −3.75 (−17.73, 10.23) %
Triglycerides: Mean % change vs placebo (90 % CI) ([2]; 100 mg/day): 14.67 (−2.22, 31.57) %
HDL-C: Mean % change from baseline (90% CI) ([2]; 300 mg/day): 75.22 (68.87, 81.58) %
HDL-C: Mean % change vs placebo (90 % CI) ([2]; 300 mg/day): 81.56 (70.90, 92.22) ^*** %
LDL-C: Mean % change from baseline (90% CI) ([2]; 300 mg/day): −26.39 (−29.92, −22.85) %
LDL-C: Mean % change vs placebo (90 % CI) ([2]; 300 mg/day): −28.04 (−34.18, −21.90) ^*** %
Total cholesterol: Mean % change from baseline (90% CI) ([2]; 300 mg/day): 15.60 (3.53, 27.67) %
Total cholesterol: Mean % change vs placebo (90 % CI) ([2]; 300 mg/day): 16.25 (2.05, 30.46) %
Triglycerides: Mean % change from baseline (90% CI) ([2]; 300 mg/day): −2.10 (−17.41, 13.21) %
Triglycerides: Mean % change vs placebo (90 % CI) ([2]; 300 mg/day): 16.32 (−1.69, 34.34) %
decrease in LDL-C ([2]; 600 mg, Day 14, relative to placebo): 29%
HDL-C: Mean % change from baseline (90% CI) ([2]; 600 mg/day): 80.50 (73.05, 87.95) %
HDL-C: Mean % change vs placebo (90 % CI) ([2]; 600 mg/day): 87% and 86.83 (75.96, 97.71) ^*** %
LDL-C: Mean % change from baseline (90% CI) ([2]; 600 mg/day): −26.91 (−30.71, −23.11) %
LDL-C: Mean % change vs placebo (90 % CI) ([2]; 600 mg/day): −28.56 (−34.76, −22.37) ^*** %
Total cholesterol: Mean % change from baseline (90% CI) ([2]; 600 mg/day): 15.48 (7.85, 23.11) %
Total cholesterol: Mean % change vs placebo (90 % CI) ([2]; 600 mg/day): 16.13 (5.44, 26.82) ^* %
Triglycerides: Mean % change from baseline (90% CI) ([2]; 600 mg/day): −22.08 (−31.76, −12.40) %
Triglycerides: Mean % change vs placebo (90 % CI) ([2]; 600 mg/day): −3.66 (−17.22, 9.91) %
changes in triglycerides ([2]; 10–600 mg, Day 14): no statistically significant changes
HDL-C change (SD) from baseline to 2 weeks after the last dose ([2]; 600-mg dose group): 7.3%
LDL-C change (SD) from baseline to 2 weeks after the last dose ([2]; 600-mg dose group): −2.6%
HDL-C and LDL-C after 2-week washout ([2]; all dose groups): returned to levels at or near baseline
EAUC50 for the HDL-C model [3, 5]: 4110 ng·h/mL
EAUC50 for the LDL-C model [3, 5]: 582 (194 to 1810) ng · h/ml
maximum theoretical change from baseline for HDL-C (Emax) ([3]; after 14 days of dosing): 126%
maximum theoretical change from baseline for LDL-C (Emax) ([3]; after 14 days of dosing): −28.2%
tolerability ([4]; 12 weeks, daily doses up to 500 mg monotherapy or 100 mg with a statin): well tolerated
decrease in LDL-C [4, 6]: up to 36%
increase in HDL-C levels [4, 6]: up to 129%
effects on blood pressure or mineralocorticoid activity ([4]; Phase 2): without having effects
